Data: ChEMBL document CHEMBL5154824, “Design and synthesis of multifunctional microtubule targeting agents endowed with dual pro-apoptotic and anti-autophagic efficacy” (Eur J Med Chem, 2022)
The source made the active and inactive calls. The calls are words filed in the database; no cut-off is given here.

Experiments:
Tubulin (Homo sapiens) = Tubulin (Homo sapiens) (UniProt P68371+Q9H4B7+P0DPH7+P68366+Q13509+Q71U36+P04350+Q3ZCM7+P07437+P68363+Q9BQE3+Q6PEY2+Q13885+Q9BVA1+Q9BUF5); assay: Binding affinity to microtubule polymerization (unknown origin) assessed as formation of microtubule at 27.5 uM measured for 2 hrs by plate reader method; assay type: protein-complex assay
Summary of the method: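 25 μM tubulin in GAB buffer with compound at 27.5 μM or DMSO vehicle; podophyllotoxin 27.5 μM as destabiliser control. Polymerisation started by raising temperature from 4 to 37 °C at time 0; microtubule formation followed as absorbance increase over time.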

SCC-4 [1] = assay: Induction of autophagy in human SCC-4 cells assessed as increase in LC3-II to LC3-I ratio at 10 uM incubated for 30 mins in presence of EBSS followed by compound addition and measured after 3 hrs by Western blot analysis; assay type: functional, cell-based
Summary of the method: (§1)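 SCC4 cells were pre-incubated with or without EBSS for 30 min, then given 10 μM compound, with 10 μM chloroquine as reference, for 3 h. LC3-I/II was assessed by Western blot with GAPDH loading control. The LC3-II/LC3-I ratio came from densitometry, as mean ± SEM of four experiments, with an unpaired one-tailed t-test.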

[2] = Induction of Pro-apoptosis in human HL-60 cells assessed as increase in apoptotic cells at 10 uM after 48 hrs by Annexin-V/PI-staining based flow cytometry; assay type: functional
Ca9-22 = assay: Cytotoxicity against human Ca9-22 cells assessed as reduction in cell viability measured after 48 hrs by alamar blue viability assay; assay type: functional, cell-based; conditions: Ca9-22, 48 h
Summary of the method: (§2)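 Oral squamous carcinoma cells were exposed for 48 h to at least 8 increasing concentrations. Viability was read by AlamarBlue. IC50 is the concentration that halves viability, taken as the mean ± SD of at least three independent experiments.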

[3] = Mutagenicity in Salmonella typhimurium TA100 in presence of rat liver S9 fraction at 0.3 to 60 uM by AMES test; assay type: toxicity, subcellular; conditions: salmonella enterica subsp. enterica serovar typhimurium, s9, 60 µM; dose 0.3-60 µM
Emu-TCL1 = assay: Induction of apoptosis in mouse Emu-TCL1 cells model of CLL assessed as mitochondrial membrane depolarization at 10 uM after 48 hrs by TMRM dye based flow cytometric analysis; assay type: functional, cell-based
Summary of the method: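 Splenocytes from Eμ-TCL1 leukaemic mice were treated with 10 μM or DMSO vehicle for 48 h, then TMRM-loaded. Flow cytometry gave the percentage of TMRM-low cells as mean ± SD (n = 3).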

A549 = assay: Cytotoxicity against human A549 cells assessed as inhibition of cell growth measured after 48 hrs by MTT assay; assay type: functional, cell-based; conditions: A549, 48 h
NIH3T3 = assay: Cytotoxicity against mouse NIH3T3 cells assessed as inhibition of cell growth measured after 24 hrs by neutral red uptake assay; assay type: functional, cell-based; conditions: NIH3T3, 24 h
Summary of the method: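 Neutral red uptake viability test. NIH3T3 fibroblasts or primary human oral epithelial cells were exposed to compound at 0.1 to 120 μM. EC50 was derived, with SD below 5%.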

SCC-4 [4] = assay: Induction of apoptosis in human SCC-4 cells assessed as increase in apoptotic cells at 2 uM after 48 hrs by Annexin V-FITC/PI staining based flow cytometry method; assay type: functional, cell-based
Summary of the method: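 SCC4 cells were treated at 0.5 or 2 μM for 48 h, then stained with Annexin V/PI and analysed by flow cytometry. Data are mean ± SEM of three independent experiments, with an unpaired one-tailed t-test versus vehicle.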

KYSE-520 cell line [5] = assay: Cytotoxicity against human KYSE520 cells assessed as inhibition of cell growth measured after 72 hrs by alamar blue viability assay; assay type: functional, cell-based; conditions: KYSE-520, 72 h
Summary of the method: (§3)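 KYSE-520 oesophageal cells were exposed to at least 8 increasing concentrations for 48 h or 72 h. Viability was read out to give IC50, as the mean ± SD of at least three independent experiments.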

HeLa [6] = assay: Induction of morphological changes in human HeLa cells assessed as golgi complex fragmentation at 10 uM incubated for 3 hrs by phalloidin staining based laser scanning confocal microscopic analysis; assay type: functional, cell-based
Summary of the method: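 HeLa cells in growth medium were treated at 1 or 10 μM, with BafA1 300 nM as reference, for 3 h. Cells were fixed in 4% PFA, stained with anti-GM130 for the Golgi and AF647-phalloidin for actin, and imaged by laser scanning confocal microscopy.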

OE33 = assay: Cytotoxicity against human OE33 cells assessed as inhibition of cell growth measured after 72 hrs by MTT assay; assay type: functional, cell-based; conditions: OE33, 72 h
Summary of the method: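 Oesophageal adenocarcinoma lines were exposed to at least 8 increasing concentrations for 72 h. Viability was measured by MTT. IC50 is the mean ± SD of at least three independent experiments.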

KYSE-520 cell line [7] = assay: Cytotoxicity against human KYSE520 cells assessed as inhibition of cell growth measured after 48 hrs by alamar blue viability assay; assay type: functional, cell-based; conditions: KYSE-520, 48 h; summary of the method: as §3
[8] = biological target: Nuclear factor NF-kappa-B complex (Homo sapiens) (UniProt Q00653+P19838+Q04206); assay: Inhibition of NF-kappaB phosphorylation in human HL-60 cells at 10 uM measured after 2 hrs by Immunoblotting analysis; assay type: cell-based
Sequence of Nuclear factor NF-kappa-B complex (Homo sapiens) (P19838 whole entry, looked up): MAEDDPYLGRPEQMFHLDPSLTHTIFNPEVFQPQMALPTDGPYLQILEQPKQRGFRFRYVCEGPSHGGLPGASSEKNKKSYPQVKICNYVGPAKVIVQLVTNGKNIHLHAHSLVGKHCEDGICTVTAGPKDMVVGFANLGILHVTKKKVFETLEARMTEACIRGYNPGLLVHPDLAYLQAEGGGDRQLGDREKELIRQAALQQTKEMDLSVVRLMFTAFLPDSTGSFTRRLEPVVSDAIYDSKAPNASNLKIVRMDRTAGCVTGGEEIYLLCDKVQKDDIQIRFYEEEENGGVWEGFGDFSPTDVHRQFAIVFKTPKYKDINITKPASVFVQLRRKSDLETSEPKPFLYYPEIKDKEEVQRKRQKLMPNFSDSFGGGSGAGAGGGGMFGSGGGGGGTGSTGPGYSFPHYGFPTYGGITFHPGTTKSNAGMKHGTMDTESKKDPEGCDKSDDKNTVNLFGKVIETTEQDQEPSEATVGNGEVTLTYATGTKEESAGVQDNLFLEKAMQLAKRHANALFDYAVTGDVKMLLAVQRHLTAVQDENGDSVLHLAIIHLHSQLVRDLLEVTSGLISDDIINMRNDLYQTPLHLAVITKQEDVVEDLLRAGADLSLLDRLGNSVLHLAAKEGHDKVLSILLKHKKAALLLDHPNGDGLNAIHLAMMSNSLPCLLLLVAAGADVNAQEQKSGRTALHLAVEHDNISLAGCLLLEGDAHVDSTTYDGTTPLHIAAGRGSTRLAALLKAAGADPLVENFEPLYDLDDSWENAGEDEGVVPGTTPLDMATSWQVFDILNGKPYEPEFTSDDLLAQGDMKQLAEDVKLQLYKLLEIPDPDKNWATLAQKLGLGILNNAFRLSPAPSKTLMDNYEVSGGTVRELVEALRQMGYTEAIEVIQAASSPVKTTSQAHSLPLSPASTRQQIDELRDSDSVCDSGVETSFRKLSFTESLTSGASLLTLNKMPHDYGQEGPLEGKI
Sequence of Nuclear factor NF-kappa-B complex (Homo sapiens) (Q00653 whole entry, looked up): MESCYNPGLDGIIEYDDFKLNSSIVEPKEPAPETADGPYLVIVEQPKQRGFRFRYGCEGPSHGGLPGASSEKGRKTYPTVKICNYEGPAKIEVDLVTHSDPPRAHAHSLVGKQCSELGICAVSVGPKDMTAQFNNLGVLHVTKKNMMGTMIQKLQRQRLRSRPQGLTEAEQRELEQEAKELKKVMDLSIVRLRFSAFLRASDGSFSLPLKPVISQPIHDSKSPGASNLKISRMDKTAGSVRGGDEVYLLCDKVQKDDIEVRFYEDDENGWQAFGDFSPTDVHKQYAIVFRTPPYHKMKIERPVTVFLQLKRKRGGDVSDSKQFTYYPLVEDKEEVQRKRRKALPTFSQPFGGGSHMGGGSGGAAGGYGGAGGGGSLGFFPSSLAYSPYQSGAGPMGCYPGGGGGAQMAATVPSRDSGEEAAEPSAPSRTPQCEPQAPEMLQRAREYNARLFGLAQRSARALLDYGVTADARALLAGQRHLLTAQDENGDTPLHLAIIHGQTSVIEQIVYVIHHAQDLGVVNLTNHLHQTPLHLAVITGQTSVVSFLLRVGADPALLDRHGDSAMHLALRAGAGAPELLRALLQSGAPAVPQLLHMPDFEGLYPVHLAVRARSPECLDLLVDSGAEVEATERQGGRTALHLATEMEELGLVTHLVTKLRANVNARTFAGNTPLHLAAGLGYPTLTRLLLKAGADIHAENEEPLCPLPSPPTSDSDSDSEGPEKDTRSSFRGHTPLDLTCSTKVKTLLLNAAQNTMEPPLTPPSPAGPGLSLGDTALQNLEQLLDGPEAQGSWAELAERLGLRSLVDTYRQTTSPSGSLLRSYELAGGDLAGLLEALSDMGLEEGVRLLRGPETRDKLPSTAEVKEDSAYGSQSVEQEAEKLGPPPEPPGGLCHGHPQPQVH
Sequence of Nuclear factor NF-kappa-B complex (Homo sapiens) (Q04206 whole entry, looked up): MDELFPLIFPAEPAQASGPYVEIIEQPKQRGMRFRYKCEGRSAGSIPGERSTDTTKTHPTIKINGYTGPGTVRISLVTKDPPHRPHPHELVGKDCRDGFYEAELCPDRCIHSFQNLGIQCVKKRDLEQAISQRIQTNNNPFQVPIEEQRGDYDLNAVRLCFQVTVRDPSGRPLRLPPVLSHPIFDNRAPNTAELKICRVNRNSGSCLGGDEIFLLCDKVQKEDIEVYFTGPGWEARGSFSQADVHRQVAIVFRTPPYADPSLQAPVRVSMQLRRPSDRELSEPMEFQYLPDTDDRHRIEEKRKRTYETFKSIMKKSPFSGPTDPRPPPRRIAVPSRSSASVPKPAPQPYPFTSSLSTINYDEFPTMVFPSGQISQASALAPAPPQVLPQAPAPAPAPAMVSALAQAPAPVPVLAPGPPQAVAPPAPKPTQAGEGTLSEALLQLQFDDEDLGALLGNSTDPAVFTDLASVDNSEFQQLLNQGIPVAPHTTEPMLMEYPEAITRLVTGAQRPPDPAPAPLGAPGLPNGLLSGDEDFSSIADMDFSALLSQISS
Summary of the method: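 HL-60 cells were treated at 10 μM or with DMSO vehicle for 2 h. Phospho-NF-κB and phospho-Erk1/2 were immunoblotted and quantified by densitometry relative to β-tubulin. Data are mean ± SD (n = 2), analysed by one-way ANOVA.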

HL-60 [9] = assay: Induction of autophagy in human HL-60 cells assessed as increase in p62 protein level at 10 uM […] by Immunoblotting analysis; assay type: functional, cell-based
SCC-4 [10] = assay: Induction of autophagy in human SCC-4 cells assessed as increase in LC3-II to LC3-I ratio at 10 uM in absence of EBSS measured after 3 hrs by Western blot analysis; assay type: functional, cell-based; summary of the method: as §1
HeLa [11] = assay: Induction of autophagy in human HeLa cells assessed as increasing number of autophagosomes at 1 to 10 uM incubated for 3 hrs with HBSS medium by immunofluorescence based laser scanning confocal microscopic analysis; assay type: functional, cell-based; conditions: dose 1-10 µM
Summary of the method: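 HeLa cells were treated in HBSS at 1 or 10 μM, with BafA1 300 nM as reference, for 3 h. After fixation in ice-cold methanol, LC3 and LAMP1 were immunostained. Laser scanning confocal microscopy assessed autophagosome number and LC3/LAMP1 colocalisation.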

KYSE-520 cell line [12] = assay: Induction of apoptosis in human KYSE520 cells assessed as increase in apoptotic cells at 3 to 10 uM after 72 hrs by Annexin V-FITC/PI staining based flow cytometry method; assay type: functional, cell-based; conditions: dose 3-10 µM
Summary of the method: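 KYSE-520 cells were treated at 3 and 10 μM for 72 h, then analysed by flow cytometry after Annexin V/PI dual staining.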

HL-60 [13] = assay: Induction of autophagy in human HL-60 cells assessed as increase in LC3-II protein level at 10 uM measured up to 1 hr by Immunoblotting analysis; assay type: functional, cell-based
SCC-4 [14] = assay: Induction of autophagy in human SCC-4 cells assessed as increase in UlK1 phosphorylation at 10 uM in measured after 24 hrs by Immunoblotting analysis; assay type: functional, cell-based
Summary of the method: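 SCC4 cells under basal conditions were treated at 10 μM for 24 h. Autophagy-related proteins were immunoblotted, and densitometry was expressed as a ratio normalised to vehicle control.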

SCC-4 [15] = assay: Cytotoxicity against human SCC-4 cells assessed as reduction in cell viability measured after 48 hrs by alamar blue viability assay; assay type: functional, cell-based; conditions: SCC-4, 48 h; summary of the method: as §2

Row | SMILES | Activity (Tubulin (Homo sapiens)) | Activity (SCC-4 [1]) | Activity [2] | IC50 (Ca9-22) [nM] | Activity [3] | Activity (Emu-TCL1) | IC50 (A549) [nM] | EC50 (NIH3T3) [nM] | Activity (SCC-4 [4]) | IC50 (KYSE-520 cell line [5]) [nM] | Activity (HeLa [6]) | IC50 (OE33) [nM] | IC50 (KYSE-520 cell line [7]) [nM] | inhibition [8] | Activity (HL-60 [9]) | Activity (SCC-4 [10]) | Activity (HeLa [11]) | Activity (KYSE-520 cell line [12]) | Activity (HL-60 [13]) | Activity (SCC-4 [14]) | other results
1 | O=C(OC1=C(c2cccc3ncccc23)Oc2cc3ccccc3cc2-n2cccc21)C1CCNCC1 | Active | Active | >=70% | 2000 | Non-Toxic | Active | 6150 | 600 | Active | 890 | Active | 1930 | 1680 | Active | Active | Active | Active | Active | Active | Active | IC50 (SCC-4 [15]): 850 nM
2 | CN1CCN(C(=O)OC2=C(c3cccc4ncccc34)Oc3cc4ccccc4cc3-n3cccc32)CC1 | Active | Active | >=70% | 130 | Non-Toxic | Active | 774 | 450 | Active | 1680 | Active | 400 | 3600 | Active | Active | Active | Active | Active | Active | Active | IC50 (SCC-4 [15]): 540 nM
